The text below walks through data of ChEMBL document CHEMBL1770142, “Improvement of the synthesis and pharmacokinetic properties of chromenotriazolopyrimidine MDM2-p53 protein-protein inhibitors” (Bioorg Med Chem Lett, 2011).

A short description of data set [1]: Oral bioavailability in rat at 2 mg/kg. Format: ADME, organism-based. The conditions noted are these: in vivo. In outline: (§1)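 Rat PK: intravenous 0.5 mg/kg in 100% DMSO; oral 2.0 mg/kg in 0.5% methylcellulose/1% Tween 80/98.5% water. Plasma profiles give MRT, Vdss and CL from the iv arm and F from the oral arm.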
The nature of data set [2]: Volume of distribution at steady state in rat at 0.5 mg/kg, iv. The conditions noted are these: in vivo, read-out: Vdss. Set-up: dose 0.5 mg/kg, route intravenous. The format is ADME, organism-based. In outline: as §1
The nature of data set [3]: Solubility of the compound in phosphate buffer saline. The format is physicochemical.
Data set [4] is described as follows: Mean residence time in rat at 0.5 mg/kg, iv. Format: ADME, organism-based. Set-up: dose 0.5 mg/kg, route intravenous. Conditions: in vivo. In outline: as §1
Data set [5] in a line: Mean residence time in rat at 2 mg/kg, iv. The format is ADME, organism-based. Set-up: dose 2 mg/kg, route intravenous. Conditions: in vivo. Summed up: (§2)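 Rats dosed intravenously at 2.0 mg/kg in DMSO, or orally at 5.0 mg/kg in 2% HPMC, 1% Tween 80, pH 2.2 with HCl. Plasma levels of parent and of the 4/5 conversion products were followed over time. iv parameters and oral bioavailability were taken from these profiles.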

Data set [6] can be described thus: Oral bioavailability in rat at 5 mg/kg, po. The format is ADME, organism-based. Conditions: in vivo. Summed up:
as §2

Data set [7] is described as follows: Volume of distribution at steady state in rat at 2 mg/kg, iv. Set-up: dose 2 mg/kg, route intravenous. Conditions: in vivo, read-out: Vdss. The format is ADME, organism-based. In outline:
as §2

≈ marks a conversion by molar mass, not a printed value.

`O=C(O)CN1C2=C([C@H](c3ccc(Br)cc3)n3ncnc31)[C@@H](c1ccc(Br)cc1)Oc1ccccc12` returned a bioavailability in data set [1] of 14%. Moreover, in data set [2], the Vd was found to be 2.6 L/kg. The compound also registered a solubility in data set [3] of 132 µg/mL (≈ 222 µM). This compound also showed an MRT in data set [4] of 0.46 h.
Regarding `CN1C2=C([C@H](c3ccc(Br)cc3)n3ncnc31)[C@@H](c1ccc(Br)cc1)Oc1ccccc12`, in data set [5], the MRT stood at 2.4 h. The bioavailability in data set [6] worked out at 23%. Also, in data set [3], the solubility was under 1 µg/mL. Also, in data set [7], the Vd was determined as 9.9 L/kg.
With `O=C(O)CCCCN1C2=C([C@H](c3ccc(Br)cc3)n3ncnc31)[C@@H](c1ccc(Br)cc1)Oc1ccccc12`, the bioavailability in data set [1] is 54%. The Vd in data set [2] stood at 1.7 L/kg. In data set [3], this compound gave a solubility of 6.1 µg/mL (≈ 9.59 µM). Further, the MRT in data set [4] stood at 4.1 h.

The bioavailability is dose-corrected exposure relative to a reference, in per cent. A high value points to much systemic uptake. The solubility is the concentration that dissolves in the medium under given conditions. A low value points to little dissolved substance. In general, MRT refers to a mean duration of stay, worked out from the concentration-time curve.
